Reference: ChEMBL document CHEMBL1142073, “Synergistic activity of R207910 combined with pyrazinamide against murine tuberculosis” (2007)
Calls of active or inactive are those of the source. The calls are words filed in the database; no cut-off is given here.

What was measured:
[1] = system: Mycobacterium tuberculosis; test: Reduction of lung lesions in Mycobacterium tuberculosis H37Rv infected Swiss mouse at 100 mg/kg, po for 5 days/week after 2 months; type: functional, organism-based; parameters: dose 100 mg/kg
[2] = system: Mycobacterium tuberculosis; test: Reduction of bacterial counts in Mycobacterium tuberculosis H37Rv infected Swiss mouse lung at 100 mg/kg, po for 5 days/week after 2 months; type: functional
Method in brief: (§1)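 Female 4-week-old Swiss mice were infected in the tail vein with about 2 10 6 CFU of H37Rv, grown in Dubos broth for 7 days at 37 C. Gavage started 2 weeks post-infection, 5 days/week, with rifampin given 1 h before other drugs. Lung homogenates were plated for CFU; some groups had both lungs cultured undiluted. Mann-Whitney U test.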

[3] = system: Mycobacterium tuberculosis; test: Reduction of bacterial counts in Mycobacterium tuberculosis H37Rv infected Swiss mouse lung at 100 mg/kg, po for 5 days/week after 1 month; type: functional; method in brief: as §1
[4] = system: Mycobacterium tuberculosis; test: Reduction of lung lesions in Mycobacterium tuberculosis H37Rv infected Swiss mouse at 10 mg/kg, po for 5 days/week after 2 months; type: functional, organism-based; parameters: dose 10 mg/kg
[5] = system: Mycobacterium tuberculosis; test: Reduction of bacterial counts in Mycobacterium tuberculosis H37Rv infected Swiss mouse lung at 10 mg/kg, po for 5 days/week after 2 months; type: functional; method in brief: as §1
[6] = system: Mycobacterium tuberculosis; test: Reduction of bacterial counts in Mycobacterium tuberculosis H37Rv infected Swiss mouse lung at 10 mg/kg, po for 5 days/week after 1 month; type: functional; method in brief: as §1
[7] = system: Mycobacterium tuberculosis; test: Reduction of lung lesions in Mycobacterium tuberculosis H37Rv infected Swiss mouse at 150 mg/kg, po for 5 days/week after 2 months; type: functional, organism-based; parameters: dose 150 mg/kg
[8] = system: Mycobacterium tuberculosis; test: Reduction of bacterial counts in Mycobacterium tuberculosis H37Rv infected Swiss mouse lung at 150 mg/kg, po for 5 days/week after 1 month; type: functional; method in brief: as §1
[9] = system: Mycobacterium tuberculosis; test: Reduction of bacterial counts in Mycobacterium tuberculosis H37Rv infected Swiss mouse lung at 150 mg/kg, po for 5 days/week after 2 months; type: functional; method in brief: as §1
[10] = system: Mycobacterium tuberculosis; test: Reduction of bacterial counts in Mycobacterium tuberculosis H37Rv infected Swiss mouse lung at 25 mg/kg, po for 5 days/week after 1 month; type: functional; method in brief: as §1
[11] = system: Mycobacterium tuberculosis; test: Reduction of bacterial counts in Mycobacterium tuberculosis H37Rv infected Swiss mouse lung at 25 mg/kg, po for 5 days/week after 2 months; type: functional; method in brief: as §1
[12] = system: Mycobacterium tuberculosis; test: Reduction of lung lesions in Mycobacterium tuberculosis H37Rv infected Swiss mouse at 25 mg/kg, po for 5 days/week after 1 month; type: functional, organism-based; parameters: dose 25 mg/kg
[13] = system: Mycobacterium tuberculosis; test: Reduction of lung lesions in Mycobacterium tuberculosis H37Rv infected Swiss mouse at 25 mg/kg, po for 5 days/week after 2 months; type: functional, organism-based; parameters: dose 25 mg/kg

For `COc1c(N2C[C@@H]3CCCN[C@@H]3C2)c(F)cc2c(=O)c(C(=O)O)cn(C3CC3)c12` [MOXIFLOXACIN], the Activity [1] was “Active”, the Log10 cfu [2] was 4.3 and the Log10 cfu [3] was 5.5.

With `CO[C@H]1/C=C/O[C@@]2(C)Oc3c(C)c(O)c4c(O)c(c(/C=N/N5CCN(C)CC5)c(O)c4c3C2=O)NC(=O)/C(C)=C\C=C\[C@H](C)[C@H](O)[C@@H](C)[C@@H](O)[C@@H](C)[C@H](OC(C)=O)[C@@H]1C` [RIFAMPIN] the Activity [4] was “Active”, the Log10 cfu [5] was 4.1 and the Log10 cfu [6] was 6.

For `NC(=O)c1cnccn1` [PYRAZINAMIDE], the Activity [7] was “inactive”, the Log10 cfu [8] was 6.2 and the Log10 cfu [9] was 6.4.

In the case of `COc1nc2ccc(Br)cc2cc1[C@@H](c1ccccc1)[C@@](O)(CCN(C)C)c1cccc2ccccc12` [BEDAQUILINE], the Log10 cfu [10] is reported as 4.1, the Log10 cfu [11] is reported as 2.3 and the Activity [12] is reported as “Active”. For the same compound, the Activity [13] was “Active”.

In the case of `NNC(=O)c1ccncc1` [ISONIAZID], the Log10 cfu [10] is reported as 4.9, the Log10 cfu [11] is reported as 4.7 and the Activity [13] is reported as “Active”.
